Assay outcomes as filed in PubChem BioAssay.
Only some compounds are listed: those with a hit (about 11% of all), similar ones and a draw of the others.
M1 agonist: activates the M1 muscarinic receptor; AID 626; CHO-M1 cells, Fluo-4 calcium fluorescence, agonist mode; stronger effect = higher value; B-score at 10 µM; hit rate 3% among 64,000;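 active means fluorescence rise, raw or as B-score row- and column-corrected plate score, outside the 99.7% band of its plate's samples, either direction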
M1 antag: antagonists of rat M1 muscarinic receptor; P08482; hit rate 3.4% among 64,000; B-score at 10 µM; CHO-M1 cells, Fluo-4 calcium, ACh EC80 antagonist mode; stronger effect = lower value;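 active means calcium fluorescence response, raw or row-and-column corrected B-score, differing from the plate sample mean either way at a set confidence level, mostly lower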
S1P3 agonist: agonists of human S1P3 receptor | S1P3 NFAT-BLA reporter cells, agonism, FRET ratio; relative to 1 µM S1P, basal subtracted | activation, % at 4.5 µM | hit rate 0.1% among 60,000 | AID 373;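 active means activation above the screen-wide mean plus 3 SD, cut at about 4.5% in these data, passing the limit was not always enough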
Target sequence (Q99500 whole entry, looked up): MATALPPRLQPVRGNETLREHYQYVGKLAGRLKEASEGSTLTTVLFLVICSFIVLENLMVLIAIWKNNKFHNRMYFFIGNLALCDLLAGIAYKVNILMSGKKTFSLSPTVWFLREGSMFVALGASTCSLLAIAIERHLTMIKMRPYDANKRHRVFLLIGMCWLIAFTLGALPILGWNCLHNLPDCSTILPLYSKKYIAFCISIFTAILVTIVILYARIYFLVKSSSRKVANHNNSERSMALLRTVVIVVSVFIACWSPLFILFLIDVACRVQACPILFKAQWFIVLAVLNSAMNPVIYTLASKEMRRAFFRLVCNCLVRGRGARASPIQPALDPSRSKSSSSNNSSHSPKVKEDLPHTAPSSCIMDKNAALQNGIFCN
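material = human S1P3 NFAT-BLA reporter CHO cells | schedule = 4 h compound at 37 °C, 2 h substrate at RT | measured by = fluorescent BLA substrate, ex 405 nm, em 460/535 nm ratio | controls = 1 µM S1P reference | replication = primary once, confirmation triplicate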
S1P1 ag-PAM: S1P1 (human) agonism or agonism potentiation | P21453 | S1P1 CRE-bla cells, forskolin, beta-lactamase FRET, potentiator mode; S1P1 agonist co-added at EC20, 2 nM; 100% = saturating reference agonist, 0% = basal | activation, % at 9.5 µM | hit rate 0.57% among 56,000 | AID 449;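 active means activation above a cutoff set at the mean activation of all tested compounds plus 3 SD, cut at about 54% in these data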;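 further: forskolin at 4 µM as EC80 and the EC20 agonist is SEW2871; 100% = SEW2871 at its EC100 plus forskolin at EC80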
Target sequence (P21453 whole entry, looked up): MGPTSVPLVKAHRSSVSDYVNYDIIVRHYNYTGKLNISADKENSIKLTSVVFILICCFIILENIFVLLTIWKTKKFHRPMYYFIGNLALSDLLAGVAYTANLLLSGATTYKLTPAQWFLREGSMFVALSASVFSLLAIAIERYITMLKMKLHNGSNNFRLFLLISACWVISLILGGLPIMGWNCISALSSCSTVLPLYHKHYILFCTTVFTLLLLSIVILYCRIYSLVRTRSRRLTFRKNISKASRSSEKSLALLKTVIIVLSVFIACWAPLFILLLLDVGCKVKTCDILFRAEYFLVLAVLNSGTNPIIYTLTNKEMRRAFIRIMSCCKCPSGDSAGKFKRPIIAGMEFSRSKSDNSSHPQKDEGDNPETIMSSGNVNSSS
D1 mod: D1 dopamine receptor (human) allosteric modulation. P21728. HEK293 D1, CRE-luciferase, dopamine EC30 potentiation; actives deviate in either direction. B-score at 10 µM. hit rate 5.9% among 58,000. AID 641;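 active means luminescence count or its row- and column-corrected plate score outside the 99.7% band of the plate's sample wells, on either side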
M1 antag confirm: M1 muscarinic receptor (rat) antagonism, confirmed; CHO-M1 cells, Fluo-4 calcium, ACh EC80 antagonism; stronger effect = lower value; shares compounds with M1 antag; hit rate 43% among 1,700; calcium response (max-min fluorescence) at 10 µM;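 active means calcium response below the same-plate mean of wells given acetylcholine alone at its 80%-effect dose, minus 3 SD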;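 further: raw fluorescence intensity difference in arbitrary instrument units and not normalized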
mGluR4 antag: selectivity test for M1 antagonists: human mGluR4 receptor; hit rate 0.9% among 1,700; shares compounds with M1 antag; AID 678; fluorescence response (max-min) at 10 µM; CHO-mGluR4 calcium flux, Fluo-4 fluorescence, glutamate EC80; stronger effect = lower value;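 active means fluorescence response below the plate's average for near-maximal glutamate wells, less 3 SD of those wells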;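 further: raw unnormalized fluorescence span taken in the window right after glutamate addition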
D1 PAM confirm: D1 receptor (human) allosteric modulation, confirmed; shares compounds with D1 mod; HEK293 D1 CRE-luciferase, dopamine EC30 potentiation; stronger effect = higher value; luminescence at 10 µM; hit rate 88% among 2,200; AID 642;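 active means luminescence in either of two replicates above the same-plate mean plus 3 SD of the low-dose dopamine control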
D1 no dopamine: secondary test of D1 modulators: activity without dopamine; shares compounds with D1 mod; HEK293 D1 CRE-luciferase, luminescence, no dopamine; stronger effect = higher value; luminescence at 10 µM; hit rate 0.8% among 1,900; in the data active means luminescence above about 3900
Isoprot counter: alters isoproterenol CRE-luciferase response in HEK293 cells; HEK293 D1 CRE-luciferase, isoproterenol EC30 counter-screen; AID 647; calls only at 10 µM; hit rate 63% among 2,200; shares compounds with D1 mod;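 active means luminescence in either replicate above plate mean of wells with a partly effective reference agonist dose plus 3 SD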;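 further: isoproterenol raises cAMP through native beta-adrenoceptor Gs so signal bypasses D1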
Numbers without * were called inactive; i = inactive; x = not tested or not shown; + = active, no number.

SMILES | M1 agonist | M1 antag | S1P3 agonist | S1P1 ag-PAM | D1 mod | D1 PAM confirm | D1 no dopamine | Isoprot counter | others
C=CCNC(=O)COc1ccc(Br)cc1Cl | -0.365 | 0.349 | -0.4 | x | 1.01 | x | x | x
COc1ccc2cc3c(N)nn(C(=O)Cc4ccccc4OC)c3nc2c1 | 1.64 | 0.122 | -1.6 | 38.6 | 2.6* | 8828* | 1504 | i
COC(=O)CSc1nc2sc3c(c2c(=O)n1-c1ccccc1)CCN(C)C3 | -0.276 | -2.61 | -0.3 | -17.3 | 17* | 10640* | 1480 | +
CCCN1Cc2cccc(C(=O)Nc3ccc(CN4CCCC4)cc3)c2C1=O | x | x | 0.1 | 1.9 | 3.33 | x | x | x
COc1ccc(-c2nc(CS(=O)CC(=O)NC3CCCc4ccccc43)c(C)o2)cc1OC (stereo not given) | 0.913 | 0.227 | 1.0 | -26.0 | 4.44* | 9276* | x | +
Cc1ccnc(NC(=O)c2cc(S(=O)(=O)N3CCCCC3)ccc2Cl)c1 | -0.359 | -0.192 | x | x | 0.592 | x | x | x
Cc1c(C(=O)NCc2cccs2)oc2ccc(S(=O)(=O)N3CCOCC3)cc12 | 2.37 | -0.00723 | x | x | x | x | x | x
C=CCn1cnc2c(c1=O)c1nc3ccccc3nc1n2-c1ccc(Cl)cc1 | -0.273 | 0.199 | -3.8 | 9.8 | 2.23 | x | x | x
N#Cc1nc(N2CCOCC2)nc(N2CCOCC2)n1 | 0.0497 | -0.239 | -1.5 | -1.3 | 5.06* | 12340* | 1704 | +
CCOc1ccc(OCC)c(NC(=O)CN2CCN(C(=O)c3ccco3)CC2)c1 | -0.166 | -0.00425 | 0.1 | 0.0 | 26.1* | 4124 | 1704 | i
O=c1cc(-c2ccccc2)nc2n1Cc1ccccc1-2 | 0.939 | -0.249 | -1.2 | 9.6 | 12.5* | 11948* | x | +
C=CCNC(=O)C1CC(c2cccc(OC)c2)=NO1 (stereo not given) | 0.0135 | -0.307 | 0.8 | -0.7 | 4.44* | 7068* | 1696 | i
CCC(c1nnnn1Cc1ccc(F)cc1)N(CCCO)Cc1cc2cc3c(cc2[nH]c1=O)OCO3 (stereo not given) | 0.141 | -0.47 | -0.7 | 39.1 | 5.54* | 4672 | 1368 | i
CCn1ncc(C2=NOC(C(=O)NCc3ccccc3)C2)c1C (stereo not given) | 0.805 | 0.153 | -0.8 | -9.3 | 7.67* | 12364* | 1760 | i
CCn1c2ccccc2c2nc3ccccc3nc21 | -0.0383 | 0.0132 | 0.6 | -82.5 | 5.61* | 15700* | x | i
CC(Sc1nnc(-c2ccc(O)cc2)o1)C(=O)Nc1cccc2ccccc12 (stereo not given) | 0.0551 | 0.152 | -0.3 | 4.6 | -0.00128 | x | x | x
COc1ccc(-c2nc(CSCC(=O)N3CCc4ccccc4C3)c(C)o2)cc1OC | -0.137 | -0.0429 | -1.3 | 2.4 | 7.84* | 7660 | 1528 | +
Cc1cc(C)c2nc(N3CCC(C(=O)N4CCCC4)CC3)sc2c1 | -0.104 | -8* | 0.4 | 12.5 | 3.51* | 5940 | 1656 | i | M1 antag confirm=233*;mGluR4 antag=180
NC(=O)CSc1nnc(-c2ccc(S(=O)(=O)N3CCOCC3)cc2)n1CC1CCCO1 (stereo not given) | 0.444 | -1.97 | -1.2 | -2.0 | x | x | x | x
COc1ccccc1CC(=O)N1CCCC1 | -0.286 | 0.0164 | 0.3 | x | 0.918 | x | x | x
CCOc1ccccc1NC(=O)c1cnc2n(c1=O)CCS2 | -0.399 | -0.322 | -0.8 | -1.3 | x | x | x | x
Clc1cccc(Nc2c3c(nc4ncnn24)CCC3)c1 | -1.74 | -0.107 | 0.4 | -14.9 | 4.71* | 8280* | 1584 | i
OCCCc1nc2n(n1)C(c1ccccc1)C=C(c1ccc(F)cc1)N2 (stereo not given) | 2.3 | 0.149 | -0.9 | 12.9 | 0.0773 | x | x | x
c1ccc(-c2nnc3sc(-c4csc5c4CCCC5)nn23)cc1 | -0.159 | -1.97 | 2.5 | -43.5 | 1.59 | x | x | x
CCOc1ccccc1OCC(=O)Nc1nnc(COC)s1 | 0.0656 | -0.853 | 0.1 | -2.2 | -0.621 | x | x | x
SMILES | M1 agonist | M1 antag | S1P3 agonist | S1P1 ag-PAM | D1 mod | D1 PAM confirm | D1 no dopamine | Isoprot counter | others
Cc1ccc2c3c(c(SCC(=O)Nc4nonc4C)nc2c1)CCCC3 | 0.941 | -0.836 | x | x | 0.766 | x | x | x
Cc1csc(=O)n1CCC(=O)O | 0.0469 | -0.098 | 0.5 | -3.6 | 0.553 | x | x | x
COc1ncnc2sc(-c3ccccc3)cc12 | -0.00582 | -0.00156 | -0.2 | -1.6 | 2.8* | 10684* | 1684 | +
CN1CCN(Cc2c(C#N)c3ccccc3n2C)CC1 | x | x | 0.3 | -11.7 | 0.012 | x | x | x
CN(Cc1ccccc1)Cc1nc2c(c(=O)n(C)c(=O)n2C)n1CCc1ccccc1 | 0.83 | 0.708 | 0.8 | -17.8 | 0.388 | x | x | x
COC(=O)COc1nsnc1N1CCOCC1 | -0.0148 | -0.515 | 0.2 | 3.6 | 2.3* | 6088* | x | i
Cc1cc(NC(=O)c2ccccc2Oc2ccccc2)no1 | 0.00156 | -0.866 | -1.1 | -16.5 | 6.19* | 9100* | 1632 | i
CC(C)C1C(C#N)=C(N)Oc2n[nH]c(-c3cccs3)c21 (stereo not given) | 1.14 | 1.11 | -1.9 | 22.6 | 3.63* | 8472* | 1560 | i
O=C(Nc1ccc(Cl)cc1C(=O)Nc1ccncc1)c1ccco1 | -0.318 | -0.278 | -0.5 | -26.4 | 8.71* | 11616* | x | +
CCOC(=O)c1c(C2CC2)csc1NC(C)=O | 2.27 | 0.573 | 0.0 | x | 4.88* | 9548* | 1704 | i
O=C(CN1C(=O)CNC1=O)Nc1cccc(C(F)(F)F)c1 | 0.167 | -0.00472 | -0.4 | -6.1 | 2.65 | x | x | x
Clc1ccccc1Cn1nnc2c(NCC3CC3)ncnc21 | -0.303 | -0.323 | -0.3 | -5.4 | 2.76* | 6104* | 1744 | +
COc1ccc(N2CCN(c3ncnc4nc[nH]c34)CC2)cc1 | -2.34 | 0.0953 | 0.2 | -7.2 | 3.21 | x | x | x
O=C(NCCc1ccccc1)c1cnn2c(C(F)F)cc(C3CC3)nc12 | 0.00373 | -0.42 | -0.1 | x | 5.05* | 12520* | 1540 | +
CCCOn1c(OCC(C)C)nc2ccccc2c1=O | 0.147 | -0.00336 | -0.5 | 4.2 | 4.46* | 12220* | 1508 | +
CCOC(=O)c1[nH]c(C)c(C(=O)c2cc(F)ccc2F)c1C | 0.188 | -0.358 | -1.1 | -7.8 | 5.66* | 8492* | 1728 | +
